# Results as given in PMC5726523 (Nature chemistry, 2017).
# Residue numbers refer to the chain shown, from its start.
# What was measured:
# K155 of SIN3A [1] = target: T1, K155 of SIN3A (Homo sapiens, UniProt Q96ST3); test: gel-based ABPP, blockade of probe labeling of SIN3A; format: binding; details: read-out: apparent IC50, blockade of probe labeling of K155, lysates of HEK293T cells expressing Flag-SIN3A a.a. 1-400
# T1 sequence (Q96ST3 1-400): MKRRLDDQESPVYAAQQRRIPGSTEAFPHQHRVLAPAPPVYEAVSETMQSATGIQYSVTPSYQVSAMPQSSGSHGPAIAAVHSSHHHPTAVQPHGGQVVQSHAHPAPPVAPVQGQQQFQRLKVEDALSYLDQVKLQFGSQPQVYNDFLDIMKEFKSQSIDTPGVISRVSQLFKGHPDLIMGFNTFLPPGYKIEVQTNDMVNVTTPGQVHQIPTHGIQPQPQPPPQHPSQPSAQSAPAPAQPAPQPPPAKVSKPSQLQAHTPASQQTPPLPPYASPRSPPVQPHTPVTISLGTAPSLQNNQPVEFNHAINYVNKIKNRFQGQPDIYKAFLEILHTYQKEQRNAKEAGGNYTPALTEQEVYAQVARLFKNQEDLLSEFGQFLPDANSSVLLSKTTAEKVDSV
# K155 of SIN3A [2] = target: T2, K155 of SIN3A (Homo sapiens, UniProt Q96ST3); test: competitive isoTOP-ABPP, SIN3A K155; format: binding; details: 50 μM, human cancer cell proteomes
# T2 sequence (Q96ST3 1-1273): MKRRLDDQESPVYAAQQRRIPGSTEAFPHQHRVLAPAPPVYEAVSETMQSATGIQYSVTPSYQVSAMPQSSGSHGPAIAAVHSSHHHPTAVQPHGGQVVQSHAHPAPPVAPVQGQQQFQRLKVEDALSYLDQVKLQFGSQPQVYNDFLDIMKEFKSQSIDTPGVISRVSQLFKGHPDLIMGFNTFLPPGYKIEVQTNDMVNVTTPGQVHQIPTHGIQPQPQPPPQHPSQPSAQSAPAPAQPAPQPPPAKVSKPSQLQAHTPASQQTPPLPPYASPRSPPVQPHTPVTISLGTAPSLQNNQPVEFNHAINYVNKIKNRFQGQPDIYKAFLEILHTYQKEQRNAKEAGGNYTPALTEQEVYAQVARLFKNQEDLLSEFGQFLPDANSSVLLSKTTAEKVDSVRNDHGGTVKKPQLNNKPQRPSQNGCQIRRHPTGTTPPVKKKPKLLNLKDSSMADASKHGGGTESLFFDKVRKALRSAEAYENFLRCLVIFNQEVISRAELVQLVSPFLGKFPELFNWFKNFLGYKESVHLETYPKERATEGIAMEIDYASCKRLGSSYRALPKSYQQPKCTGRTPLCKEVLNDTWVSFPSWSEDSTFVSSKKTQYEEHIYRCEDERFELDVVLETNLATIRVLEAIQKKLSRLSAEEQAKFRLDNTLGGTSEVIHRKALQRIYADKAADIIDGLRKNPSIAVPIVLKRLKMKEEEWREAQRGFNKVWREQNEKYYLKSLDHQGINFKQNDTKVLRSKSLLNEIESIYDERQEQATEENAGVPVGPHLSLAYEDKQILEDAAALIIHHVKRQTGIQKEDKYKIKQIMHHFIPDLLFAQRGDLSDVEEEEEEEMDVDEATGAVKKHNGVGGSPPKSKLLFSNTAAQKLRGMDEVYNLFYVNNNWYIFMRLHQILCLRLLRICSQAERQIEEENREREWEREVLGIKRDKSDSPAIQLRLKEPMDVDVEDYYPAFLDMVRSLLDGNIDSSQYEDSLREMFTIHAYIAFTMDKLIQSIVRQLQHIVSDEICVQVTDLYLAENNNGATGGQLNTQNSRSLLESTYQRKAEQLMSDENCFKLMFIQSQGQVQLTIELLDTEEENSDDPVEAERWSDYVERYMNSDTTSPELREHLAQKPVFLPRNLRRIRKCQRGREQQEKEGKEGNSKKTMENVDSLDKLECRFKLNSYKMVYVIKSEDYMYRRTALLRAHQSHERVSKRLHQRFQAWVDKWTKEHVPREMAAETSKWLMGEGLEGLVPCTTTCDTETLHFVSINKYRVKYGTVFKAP
# In short: (§1)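 Human cancer cell proteomes were pretreated with an amine-reactive electrophilic fragment (50–100 μM) or DMSO, then probe 1 (100 μM). Labeled proteins were CuAAC-conjugated to isotopic TEV-cleavable azide-biotin tags (DMSO heavy, fragment light), combined and analysed by isoTOP-ABPP. R = DMSO/fragment MS1 peak ratio of probe-labeled peptides. R ≥ 4 (≥75% loss of enrichment) defines liganding.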
# TGIF1-SIN3A interaction = target: T3, TGIF1-SIN3A interaction (Homo sapiens, UniProt Q96ST3); test: SILAC co-immunoprecipitation-MS proteomics, SIN3A-TGIF1; format: biochemical; details: 50 μM, 1 h, co-IP MS proteomics
# T3 sequence (Q96ST3 1-400): T1 sequence (Q96ST3 1-400)
# In short: (§2)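 HEK293T cells were metabolically labeled with isotopically differentiated amino acids. Heavy cells were transfected with Flag-SIN3A and light cells with Flag-GFP. Cells were lysed and anti-Flag immunoprecipitated. Heavy and light IPs were combined, trypsin-digested and run on LC-MS/MS. SIN3A interactors were proteins enriched >five-fold over GFP. Paired comparisons were WT vs K155W-SIN3A, and DMSO vs test compound (50 μM, 1 h) on WT.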
# TGIF2-SIN3A interaction = target: T4, TGIF2-SIN3A interaction (Homo sapiens, UniProt Q96ST3); test: SILAC co-immunoprecipitation-MS proteomics, SIN3A-TGIF2; format: biochemical; details: 50 μM, 1 h, co-IP MS proteomics
# T4 sequence (Q96ST3 1-400): T1 sequence (Q96ST3 1-400)
# In short: as §2
# SIN3A-TGIF1 interaction = target: T5, SIN3A-TGIF1 interaction (Homo sapiens, UniProt Q96ST3); test: co-immunoprecipitation western blot, Flag-SIN3A / Myc-TGIF1; format: biochemical; details: 50 μM, 1 h, anti-Myc blotting
# T5 sequence (Q96ST3 1-400): T1 sequence (Q96ST3 1-400)
# In short: (§3)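 Flag-SIN3A (a.a. 1-400, WT or K155 mutants) or Flag-GFP was co-expressed in HEK 293T cells with Myc-TGIF1 or Myc-TGIF2. Lysates were treated with DMSO or test compound (50 μM, 1 h), immunoprecipitated and analysed by anti-Myc western blot. Four biological replicates, mean ± SD. Unpaired Student's t-test, WT + compound vs K155R + compound.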
# SIN3A-TGIF2 interaction = target: T6, SIN3A-TGIF2 interaction (Homo sapiens, UniProt Q96ST3); test: co-immunoprecipitation western blot, Flag-SIN3A / Myc-TGIF2; format: biochemical; details: 50 μM, 1 h
# T6 sequence (Q96ST3 1-400): T1 sequence (Q96ST3 1-400)
# In short: as §3
# [3] = target: T7, SIN3A K155R-TGIF1 interaction (Homo sapiens, UniProt Q96ST3, K155R); test: co-immunoprecipitation western blot, Flag-SIN3A K155R / Myc-TGIF1; format: biochemical; details: 50 μM, 1 h
# T7 sequence (Q96ST3 1-400 K155R): T1 sequence (Q96ST3 1-400) with K155R
# In short: as §3
# K35 in transthyretin TTR = K35 in transthyretin TTR (Homo sapiens, UniProt P02766); test: competitive isoTOP-ABPP, TTR K35; format: binding; details: compared with fragments 29 and 30
# In short: as §1
# NUDT2 [4] = target: T8, NUDT2 (Homo sapiens, UniProt P50583); test: gel-based ABPP, blockade of probe labeling of NUDT2; format: binding; details: read-out: apparent IC50, blockade of probe labeling of NUDT2
# In short: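 Flag-tagged NUDT2 was recombinantly expressed in HEK 293T cells. Samples were treated with test compound, then a lysine-reactive probe, and analysed by gel-based ABPP. Apparent IC50 is from blockade of probe labeling of the liganded lysine.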
# NUDT2 [5] = target: T8, NUDT2; test: NUDT2 substrate assay; format: biochemical; details: compared with gel-based ABPP IC50 of 2 μM
# K89 of NUDT2 = K89 of NUDT2 (Homo sapiens, UniProt P50583); test: competitive isoTOP-ABPP, NUDT2 K89; format: binding
# In short: as §1
# T8 sequence (P50583 whole entry): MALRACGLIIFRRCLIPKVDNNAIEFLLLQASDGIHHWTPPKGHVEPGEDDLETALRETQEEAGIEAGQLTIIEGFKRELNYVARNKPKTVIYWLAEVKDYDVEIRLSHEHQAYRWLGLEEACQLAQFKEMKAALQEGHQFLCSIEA
# Sequence of K89 of NUDT2 (P50583 whole entry): as above
smiles,measurement,setting,value
O=C(Oc1c(F)c(F)c(F)c(F)c1F)c1cc(C(F)(F)F)cc(C(F)(F)F)c1 [fragment 21],IC50,K155 of SIN3A [1],5 µM
same,R value (DMSO/fragment) for tryptic peptide containing K155,K155 of SIN3A [2],20
same,blockade of probe 1 labeling of K155,K155 of SIN3A [2],> 95%
same,effect on TGIF1-SIN3A interaction,TGIF1-SIN3A interaction,strongly blocked
same,effect on TGIF2-SIN3A interaction,TGIF2-SIN3A interaction,marginal effect
same,effect on co-immunoprecipitation of TGIF1 with SIN3A,SIN3A-TGIF1 interaction,blocked
same,effect on co-immunoprecipitation of TGIF2 with SIN3A,SIN3A-TGIF2 interaction,partial blockade
same,effect on SIN3A-TGIF1 interaction with K155R mutant,[3],conferred resistance
O=C(Oc1ccc([N+](=O)[O-])cc1[N+](=O)[O-])c1cc(C(F)(F)F)cc(C(F)(F)F)c1 [fragment 31],targeting of K35 of TTR,K35 in transthyretin TTR,preferentially targeted
COC(=O)NC(=NC(=O)OCC1c2ccccc2-c2ccccc21)n1cccn1 [fragment 49],IC50,NUDT2 [4],2 µM
same,"IC50, inhibition of NUDT2 activity",NUDT2 [5],equivalent IC50 value
same,reactivity with K89 of NUDT2,K89 of NUDT2,preferentially reacting
